# KCNK9 block – inhibitors of human KCNK9 two-pore domain potassium channel | Q9NPC2 | AID 488922 | 1.2% of 310,000 active | HEK293 KCNK9, FluxOR thallium flux fluorescence; stronger effect = lower value | B-score at 10 µM;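 active means ratio B-score over 3 SD below the library mean, with starting fluorescence within 5 SD of its mean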;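 further: negative B-score means less thallium flux so channel inhibition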
# KCNK3 block – human KCNK3 channel inhibition, primary screen | CHO-KCNK3 thallium flux, FluxOR fluorescence; stronger effect = lower value | B-score at 10 µM | 0.84% of 340,000 active;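 active means B-score under library mean minus 4 SD, starting fluorescence ratio at most library mean plus 5 SD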;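 further: more negative B-score means stronger inhibition of thallium flux through KCNK3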
# hERG rescue – hERG (human) protection from proarrhythmic block | 0.51% of 310,000 active | activation (rescue from dofetilide block), less the hit threshold, % at 10 µM | CHO-hERG, FluxOR thallium flux, dofetilide IC70 present | Q12809 | AID 1511;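 active means activation above the mean of controls blocked by dofetilide plus 5 SD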;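 further: thallium influx through hERG after potassium depolarization seen as dye fluorescence rise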
# KCNQ1 pot – potentiators or activators of human KCNQ1 potassium channel. CHO-K1 KCNQ1, thallium flux FluxOR fluorescence; stronger effect = higher value. 0.35% of 310,000 active. B-score at 10 µM;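 active means fluorescence ratio B-score, a plate-corrected score, at least three library SD, with initial intensity B-score within 5 SD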
#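 Test system: CHO-K1 cells stably expressing KCNQ1 / Medium: assay buffer / Also added: depolarizing K+/Tl+ stimulus, K2SO4 and Tl2SO4 each 12.5 mM in 5x stock / Incubation: 90 min dye loading and 20 min compound exposure, both at room temperature / Signal: thallium influx via FluxOR fluorescence, kinetic imaging / Evaluation: B score of baseline-normalized fluorescence ratio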
# KCNQ1 block – blocks the human KCNQ1 potassium channel; B-score at 10 µM; AID 2642; CHO-K1 KCNQ1, FluxOR thallium flux fluorescence; stronger effect = higher value; 1.3% of 310,000 active; P51787;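 active means compounds whose thallium flux B-score, printed positive for inhibition, exceeds three library SD while starting fluorescence stays within three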;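 further: channel opened by potassium depolarization with thallium stimulus after 20 min compound exposure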
# KCNK9 block conf – confirmation of human KCNK9 potassium channel inhibitors | shares compounds with KCNK9 block | HEK293 KCNK9 cells, FluxOR thallium flux fluorescence | inhibition, % at 10 µM | 43% of 4,900 active | AID 492992;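 active means thallium signal inhibited by more than 5 SD of the compound-free buffer control wells, on both duplicate plates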;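 further: 0% = assay buffer control wells without compound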
# Kir2-1 spec – selectivity of KCNK9 modulators against mouse Kir2.1; Kir2.1 cells, FluxOR thallium flux fluorescence; shares compounds with KCNK9 block; inhibition, % at 10 µM; 4% of 4,900 active; AID 492993;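 active means thallium signal drop more than 5 SD beyond the mean of the no-compound control wells, seen in both duplicate plates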;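 further: signal is fluorescence rise after thallium addition divided by baseline fluorescence; plate controls were assay buffer only for no effect and full block by chlorpromazine control for full effect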
# Target sequence (P35561 whole entry, looked up): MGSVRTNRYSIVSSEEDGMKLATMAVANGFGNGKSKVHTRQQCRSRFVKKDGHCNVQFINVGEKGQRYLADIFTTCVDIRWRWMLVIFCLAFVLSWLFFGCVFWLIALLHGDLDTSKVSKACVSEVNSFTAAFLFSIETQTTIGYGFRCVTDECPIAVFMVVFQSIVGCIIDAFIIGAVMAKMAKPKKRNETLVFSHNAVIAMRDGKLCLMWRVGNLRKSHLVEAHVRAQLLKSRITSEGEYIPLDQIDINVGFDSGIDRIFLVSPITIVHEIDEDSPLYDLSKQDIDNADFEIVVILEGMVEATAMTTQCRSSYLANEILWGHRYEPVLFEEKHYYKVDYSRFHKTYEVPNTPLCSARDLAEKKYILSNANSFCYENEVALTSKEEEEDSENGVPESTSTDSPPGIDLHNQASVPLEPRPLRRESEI
# HEK293 Tl ctr – second check of KCNK9 modulator effects in non-induced HEK293 cells; inhibition, % at 10 µM; 40% of 4,900 active; AID 492997; shares compounds with KCNK9 block; FluxOR thallium flux;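 active means thallium signal drop beyond 5 SD of the untreated control mean, on both duplicate plates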;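 further: plate controls were buffer only IC0 wells for no effect and SID17386958 at its maximal inhibitory level for full effect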
# Starred values were filed as active, the others as inactive; i = inactive; . = not tested or not shown. The list is not random: actives were taken first. Their share in the collection is about 3.1%.
SMILES,KCNK9 block,KCNK3 block,hERG rescue,KCNQ1 pot,KCNQ1 block,KCNK9 block conf,Kir2-1 spec,HEK293 Tl ctr
COc1ccccc1NC(=O)C(=O)NCC(c1ccco1)N1CCc2ccccc2C1 (stereo unspecified),i,i,-6.4,i,i,i,i,i
Brc1ccc(-c2noc(COc3ccc4c(c3)CCC4)n2)o1,i,i,-17.6,i,i,i,i,i
Cc1cc(OC(=O)c2cccc(C(F)(F)F)c2)c([N+](=O)[O-])c(=O)[nH]1,i,i,-4.2,i,i,.,.,.
CC1CC2CCCC(O)=C2C(=O)O1 (stereo unspecified),.,i,.,.,.,.,.,.
O=c1cc(/C=C/c2ccccc2)oc2c1ccc1ccccc12,-8.33*,i,-14.8,i,i,i,i,i
O=C1c2ccccc2C(=O)N1CC#CCN1CCN(C(c2ccccc2)c2ccccc2)CC1,i,i,-11.8,i,i,i,i,i
COc1ccc(C)cc1N(C(=O)COc1ccccc1)c1nc2ccccc2s1,i,i,-8.2,i,i,.,.,.
CCCCC1(C2CCCC2)NC(=O)NC1=O (stereo unspecified),.,i,.,.,.,.,.,.
O=C(CSc1nnc2ccccn12)c1ccc(Cl)cc1,i,i,-14.1,i,i,.,.,.
COc1cc([N+](=O)[O-])ccc1NC(=S)NNC(=O)c1ccc2c(c1)OCO2,i,i,-10.5,i,10*,i,i,i
CCOC(=O)C1CCCN(C(=O)CCNC(=O)Cn2ccc3ccccc3c2=O)C1 (stereo unspecified),i,i,-4.0,i,i,.,.,.
CC1(c2ccc(Cl)cc2)NC(=O)N(CC(=O)NC2CCCCC2)C1=O (stereo unspecified),.,i,.,.,.,.,.,.
NNc1nc(C(F)(F)F)nc2ccccc12,i,i,-4.2,i,i,.,.,.
Cc1nc(N2CCN(c3ccccc3)CC2)[nH]c(=O)c1Cc1cccc2ccccc12,i,.,-7.8,i,i,.,.,.
COc1cc(/C=N/NC(=O)C(=O)/C=C2\NC3(CCCC3)Cc3ccccc32)ccc1O,-11.4*,i,-7.4,i,i,44.5%*,i,28.0%*
O=C(CSc1n[nH]c(Cc2ccccc2)n1)Nc1ccccc1Br,i,i,-7.3,i,i,.,.,.
CCOc1ccc(Oc2ccccc2NC(=O)C2=COCCO2)cc1,i,i,-11.0,i,i,.,.,.
Clc1cccc(-c2nc(NCCN3CCOCC3)c3ccccc3n2)c1,i,i,-14.5,i,i,.,.,.
COc1cc(COc2ccc3c(C)c(Cc4ccccc4)c(=O)oc3c2)cc(OC)c1OC,i,i,-13.2,i,i,i,i,i
O=c1oc2ccccc2c(Nc2cc3ccccc3cc2O)c1[N+](=O)[O-],i,i,-12.8,i,i,i,i,i
CC(C)(C)C(=O)Nc1ccccc1C(=O)OCC(=O)c1ccc2c(c1)OCCO2,-18.4*,i,-0.7,i,i,62.0%*,i,32.0%*
CCOc1ccccc1C1c2[nH]c3ccccc3c2C[C@H]2C(=O)N(C3CCN(Cc4ccccc4)CC3)CC(=O)N12 (stereo partly specified),i,i,-13.5,i,i,i,i,i
CCOC(=O)c1ccc(S(=O)(=O)N2CCN(CC(=O)NC(=O)NC3CCCCC3)CC2)cc1,i,i,-6.0,i,i,.,.,.
Cc1nn(CC(=O)NNC(=O)c2ccc(Br)cc2)c(C)c1[N+](=O)[O-],.,i,.,.,.,.,.,.
CC(C)CCn1c(=O)c2ccccc2n2c(CN(C)Cc3ccccc3)nnc12,i,i,-11.3,i,i,i,i,i
SMILES,KCNK9 block,KCNK3 block,hERG rescue,KCNQ1 pot,KCNQ1 block,KCNK9 block conf,Kir2-1 spec,HEK293 Tl ctr
O=C(NCC1CC1)c1onc(CSc2ccc(F)c(F)c2)c1C(=O)NCC1CC1,i,i,-10.2,i,i,.,.,.
CCCCN1C(=O)/C(=C/C=C2\SCCN2C)SC1=S,i,i,-16.2,i,i,.,.,.
CN(Cc1ccsc1)C(=O)Cn1cc(Br)ccc1=O,i,i,-1.8,i,i,.,.,.
O=C(Nc1ccccc1Cc1ccccc1)c1oc2ccccc2c1COc1ccccc1,-8.74*,i,-4.5,i,i,51.0%*,i,31.0%*
CCN(CC)S(=O)(=O)c1ccc(N2CCOCC2)c(NC(=O)c2ccc3ccccc3c2)c1,-9.89*,i,-3.3,i,i,i,i,27.5%*
CCN(CC)c1ccc(/C=C/C(=O)C2C(=O)C=C(C)OC2=O)cc1 (stereo unspecified),-9.53*,i,-23.4,i,i,86.5%*,101.0%*,85.0%*
CCCc1nc(SCC(=O)N2CCCc3ccccc32)c2c(=O)n(C)c(=O)n(C)c2n1,i,i,-25.6,i,i,i,i,i
COc1cc(C2CC(c3cccnc3)=NN2c2ccc(F)cc2)cc(OC)c1OC (stereo unspecified),i,i,-2.6,i,i,.,.,.
Cc1ccc(C(=O)COC(=O)c2ccccc2NC(=O)c2ccccc2)cc1[N+](=O)[O-],-8.98*,i,-4.8,i,i,49.0%*,i,36.5%*
CN(C)S(=O)(=O)c1ccc(N2CCCC2)c(C(=O)Nc2ccccc2Br)c1,i,i,-10.7,i,i,i,i,i
COc1cc(NC(=O)c2c(-c3ccccc3Cl)noc2C)c2ncccc2c1,i,i,-11.6,i,i,.,.,.
COc1ccc(N2C(=O)CCC2(C#N)c2ccc(Br)cc2)cc1 (stereo unspecified),i,i,-13.2,i,i,.,.,.
O=C(O)c1cc(NN=Nc2ccc(Br)cc2)cc([N+](=O)[O-])c1,i,i,-11.4,i,i,i,i,i
CC(=O)C1=C(C)NC(SCC(=O)c2cc(Cl)ccc2Cl)=C(C#N)C1c1ccco1 (stereo unspecified),-14.1*,-14.2*,-6.5,i,11*,74.5%*,i,35.0%*
COc1ccccc1CC(=O)Nc1nc(-c2ccc(F)c(F)c2)cs1,-17.1*,i,-10.8,i,i,i,i,39.0%*
